ChEMBL document CHEMBL3351249, “Potent cholesteryl ester transfer protein inhibitors of reduced lipophilicity: 1,1'-spiro-substituted hexahydrofuroquinoline derivatives” (J Med Chem, 2014)

Key:
[1] = Drug concentration in kidney of hemizygous human CETP transgenic mouse at 3 mg/kg, po dosed for 5 consecutive days measured on day 21 after cessation of drug treatment; type: ADME, organism-based; parameters: dose 3 mg/kg, route oral; conditions: read-out: Drug uptake
Summary of the method: (§1)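 Male hCETP transgenic mice given oral doses for 5 days in 0.5% hydroxyethylcellulose. Tissues and plasma collected at day 3 and day 21 after the last dose. Fat diluted 6:1 with acetonitrile and homogenized. Analysis by LC/MS/MS on a C18 column with QCs at 4.0−1000 nM, accepted within 30% of target.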

[2] = Drug concentration in plasma of hemizygous human CETP transgenic mouse at 3 mg/kg, po dosed for 5 consecutive days measured on day 21 after cessation of drug treatment; type: ADME, organism-based; parameters: dose 3 mg/kg, route oral; summary of the method: as §1
Mus musculus [3] = assay: Increase in HDL-cholesterol in hemizygous human CETP transgenic mouse dosed for 5 consecutive days via oral gavage; type: functional, organism-based
Summary of the method: (§2)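 Male hemizygous hCETP or hCETP/hApoB100 transgenic mice, 26−30 weeks, chow-fed. Compound suspended in 0.5% aqueous hydroxyethylcellulose, oral gavage each morning for 5 or 14 days. EDTA blood taken 7 h post-dose (fed for 5-day, after 4 h fast for 14-day) from vena facialis under isoflurane. HDL/LDL cholesterol measured on Cobas Integra 400 Plus. Mean ± SEM, one-way ANOVA with Bonferroni.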

[4] = Mean residence time in cynomolgus monkey up to 100 mg/kg; type: ADME, organism-based, Macaca fascicularis; parameters: dose 100 mg/kg; conditions: in vivo
Summary of the method: (§3)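 Acute telemetry study in conscious cynomolgus monkeys at doses up to 100 mg/kg. Blood pressure, left ventricular pressure, contractility, heart rate and ECG (PR, QRS, QT) recorded. Exposure followed as Cmax and MRT.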

Plasma [5] = assay: Plasma concentration in hemizygous human CETP transgenic mouse at 1 mg/kg, po dosed for 5 consecutive days measured on day 5 and day 7 post dose; type: ADME, organism-based; parameters: dose 1 mg/kg, route oral; conditions: in vivo
Cynomolgus monkey [6] = assay: Effect on left ventricular pressure in cynomolgus monkey up to 100 mg/kg by telemetry; type: ADME, organism-based, Macaca fascicularis, Heart left ventricle; parameters: dose 100 mg/kg; conditions: in vivo; summary of the method: as §3
[7] = AUC (0 to 24 hrs) in C57BL/6J mouse at 10 umol/kg, po; type: ADME, organism-based; parameters: time < 24 hr, dose 10 umol/kg, route oral; conditions: plasma
Muscle tissue = assay: Drug concentration in muscle of hemizygous human CETP transgenic mouse at 3 mg/kg, po dosed for 5 consecutive days measured on day 3 after cessation of drug treatment; type: ADME, organism-based; parameters: dose 3 mg/kg, route oral; conditions: in vivo; summary of the method: as §1
Mus musculus [8] = assay: Reduction in LDL-cholesterol in hemizygous human CETP/human apoB100 transgenic mouse dosed for 14 consecutive days via oral gavage
Mus musculus [9] = assay: Increase in HDL-cholesterol in hemizygous human CETP transgenic mouse at 1 mg/kg, po dosed for 5 consecutive days; type: functional; summary of the method: as §2
[10] = Volume of distribution at steady state in C57BL/6J mouse at 1 umol/kg, iv; type: ADME, organism-based; conditions: in vivo, read-out: Vdss
NCI-H295R = assay: Effect on aldosterone secretion in human NCI-H295R cells up to 10 uM; type: ADME, cell-based
Mus musculus [11] = assay: Increase in HDL-cholesterol in human CETP/human ApoB-100 transgenic mouse at 10 mg/kg, po dosed for 14 consecutive days; type: functional; summary of the method: as §2
[12] = Drug concentration in adipose fat tissue of hemizygous human CETP transgenic mouse at 3 mg/kg, po dosed for 5 consecutive days measured on day 21 after cessation of drug treatment; type: ADME, organism-based; parameters: dose 3 mg/kg, route oral; conditions: read-out: Drug uptake; summary of the method: as §1
[13] = target: T1, Cholesteryl ester transfer protein (Homo sapiens, UniProt P11597); assay: Inhibition of human recombinant CETP in presence of 88% human plasma by fluorescence transfer assay
T1 sequence (P11597 whole entry): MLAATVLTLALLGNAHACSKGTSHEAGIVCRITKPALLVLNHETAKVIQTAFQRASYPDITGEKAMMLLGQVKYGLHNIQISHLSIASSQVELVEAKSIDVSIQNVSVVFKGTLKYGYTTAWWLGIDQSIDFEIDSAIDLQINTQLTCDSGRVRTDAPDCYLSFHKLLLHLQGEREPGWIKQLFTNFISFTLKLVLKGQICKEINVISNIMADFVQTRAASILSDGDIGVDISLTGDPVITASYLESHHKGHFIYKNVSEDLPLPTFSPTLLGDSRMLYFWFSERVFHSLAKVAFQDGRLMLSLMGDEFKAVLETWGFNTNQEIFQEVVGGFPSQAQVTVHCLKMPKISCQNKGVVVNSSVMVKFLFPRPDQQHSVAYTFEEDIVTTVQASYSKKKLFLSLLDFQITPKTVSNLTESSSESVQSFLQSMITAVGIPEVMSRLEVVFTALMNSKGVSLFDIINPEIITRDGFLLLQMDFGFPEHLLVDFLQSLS
Summary of the method: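 Fluorescent neutral-lipid transfer from donor to acceptor particles by human recombinant CETP, with the test compound added in DMSO. Incubation 3 h at 37 °C. CE transfer is read as the fluorescence change at 485/535 nm. IC50 comes from a four-parameter logistic fit with variable slope. For this line the reaction contains 88% human plasma.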

Cynomolgus monkey [14] = assay: Effect on myocardial contractility in cynomolgus monkey up to 100 mg/kg by telemetry; type: ADME, organism-based, Macaca fascicularis, Myocardium; parameters: dose 100 mg/kg; conditions: in vivo; summary of the method: as §3
Mus musculus [15] = assay: Increase in HDL-cholesterol in hemizygous human CETP transgenic mouse dosed for 14 consecutive days via oral gavage; type: functional, organism-based; summary of the method: as §2
[16] = Drug concentration in testes of hemizygous human CETP transgenic mouse at 3 mg/kg, po dosed for 5 consecutive days measured on day 3 after cessation of drug treatment; type: ADME, organism-based, Testis; parameters: dose 3 mg/kg, route oral; conditions: in vivo; summary of the method: as §1
Mus musculus [17] = assay: Reduction in plasma LDL-cholesterol in human CETP/human ApoB-100 transgenic mouse at 1 mg/kg, po dosed for 14 consecutive days; type: functional; summary of the method: as §2
[18] = Cmax in cynomolgus monkey up to 100 mg/kg; type: ADME, organism-based, Macaca fascicularis; parameters: dose 100 mg/kg; conditions: in vivo; summary of the method: as §3
Plasma [19] = assay: Plasma concentration in hemizygous human CETP transgenic mouse at 3 mg/kg, po dosed for 5 consecutive days measured on day 5 and day 7 post dose; type: ADME, organism-based; parameters: dose 3 mg/kg, route oral; conditions: in vivo
[20] = Drug concentration in adipose fat tissue of hemizygous human CETP transgenic mouse at 3 mg/kg, po dosed for 5 consecutive days measured on day 3 after cessation of drug treatment; type: ADME, organism-based; parameters: dose 3 mg/kg, route oral; conditions: in vivo; summary of the method: as §1
Mus musculus [21] = assay: Increase in HDL-cholesterol in human CETP/human ApoB-100 transgenic mouse at 1 mg/kg, po dosed for 14 consecutive days; type: functional; summary of the method: as §2
[22] = Mean residence time in C57BL/6J mouse at 1 umol/kg, iv; type: ADME, organism-based; conditions: in vivo
Plasma [23] = assay: Drug concentration in plasma of hemizygous human CETP transgenic mouse at 3 mg/kg, po dosed for 5 consecutive days measured on day 3 after cessation of drug treatment; type: ADME, organism-based; parameters: dose 3 mg/kg, route oral; conditions: in vivo; summary of the method: as §1
Mus musculus [24] = assay: Increase in HDL-cholesterol in human CETP/human ApoB-100 transgenic mouse at 3 mg/kg, po dosed for 14 consecutive days; type: functional; summary of the method: as §2
Mus musculus [25] = assay: Inhibition of plasma CETP activity in hemizygous human CETP transgenic mouse dosed for 5 or 14 consecutive days via oral gavage; type: functional, organism-based
[26] = Clearance in C57BL/6J mouse at 1 umol/kg, iv; type: ADME, organism-based; conditions: in vivo
Mus musculus [27] = assay: Reduction in plasma LDL-cholesterol in human CETP/human ApoB-100 transgenic mouse at 10 mg/kg, po dosed for 14 consecutive days; type: functional
Summary of the method: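 Hemizygous male human CETP/human apoB100 transgenic mice (B6.SJL-Tg(APOA-CETP)1Dsg Tg(APOB)1102Sgy N10), aged 26–30 weeks and chow-fed, received oral gavage each morning for 14 consecutive days. Compound was suspended in 0.5% aqueous hydroxyethylcellulose. EDTA blood was taken from the facial vein under isoflurane 7 h post-dose after a 4 h fast. Plasma LDL-cholesterol fraction was measured on an automated analyzer. Data are mean ± SEM.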

Q: For `CC(C)c1nc2c(c3c1[C@@H](c1ccc(C(F)(F)F)cc1)OC31CCOCC1)[C@@H](O)CC(C)(C)C2`, which concentration at 21 days after cessation of treatment [1] is on record?
A: < 30 nM

Q: What about the concentration at 21 days after cessation of treatment [2] of the same compound?
A: < 30 nM

Q: And the Activity (Mus musculus [3])?
A: Dose-dependent effect

Q: And the MRT [4]?
A: > 20 h

Q: What about the concentration (Plasma [5]) of the same compound?
A: 96 nM

Q: What about the Activity (Cynomolgus monkey [6]) of the same compound?
A: Non-toxic

Q: What about the AUC(0-t) at 24 h [7] of the same compound?
A: 4.9 µM·h

Q: And the Drug uptake (Muscle tissue)?
A: Active

Q: What about the Activity (Mus musculus [8]) of the same compound?
A: Dose-dependent effect

Q: What about the Activity (Mus musculus [9]) of the same compound?
A: 55.6%

Q: And the Vd [10]?
A: 5.9 L/kg

Q: What about the Activity (NCI-H295R) of the same compound?
A: Non-toxic

Q: What about the Activity (Mus musculus [11]) of the same compound?
A: 37.2%

Q: And the concentration at 21 days after cessation of treatment [12]?
A: < 30 nM

Q: And the IC50 [13]?
A: 151 nM

Q: And the Activity (Cynomolgus monkey [14])?
A: Non-toxic

Q: What about the Activity (Mus musculus [15]) of the same compound?
A: Dose-dependent effect

Q: What about the Drug uptake [16] of the same compound?
A: Active

Q: And the inhibition in vivo at 1 mg/kg (Mus musculus [17])?
A: 26.2%

Q: And the Cmax [18]?
A: > 10000 nM

Q: And the concentration (Plasma [19])?
A: 206 nM

Q: What about the Drug uptake [20] of the same compound?
A: Active

Q: What about the Activity (Mus musculus [21]) of the same compound?
A: 23.5%

Q: What about the MRT [22] of the same compound?
A: 6.1 h

Q: And the Drug uptake (Plasma [23])?
A: Active

Q: What about the Activity (Mus musculus [24]) of the same compound?
A: 32.3%

Q: And the inhibition (Mus musculus [25])?
A: Dose-dependent effect

Q: And the clearance [26]?
A: 16 mL/min/kg

Q: What about the inhibition in vivo at 10 mg/kg (Mus musculus [27]) of the same compound?
A: 60%
